Results as given in ChEMBL document CHEMBL5724801, “EUbOPEN Chemogenomics Library - Multiplex” (2024).
Several values for one entry are separate records, joined by “and”; a condition that tells them apart may be missing. Equal entries are not always repeated.

Tested on: U2OS
Assay: Multiplex assay against U2OS
Assay type: toxicity, cell-based
Details: human
In short: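 Values for tubulin, mitochondrial-mass and membrane-permeability phenotypes are per cents of cells with healthy nuclei. These cells were identified by CellPathfinder machine-learning gating of live cells that had been stained at seeding with Hoechst33342, BioTracker Green Microtubule Cytoskeleton Dye, MitoTracker Red and Annexin V Alexa Fluor 680 and imaged on a CQ1 microscope at 37°C and 5% CO2 after compound addition. The gating first set Hoechst high-intensity objects apart from normal cells, then split normal cells into healthy, pyknosed or fragmented nuclei, and pyknosed cells into mitotic or apoptotic.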

[1] = 12 h, 1 µM, compound concentration 1 uM
[2] = 12 h, 10 µM, compound concentration 10 uM
[3] = 24 h, 1 µM, compound concentration 1 uM
[4] = 24 h, 10 µM, compound concentration 10 uM
[5] = 48 h, 1 µM, compound concentration 1 uM
[6] = 48 h, 10 µM, compound concentration 10 uM

Compound: COCCCN1CCC(NC(=O)c2cc(Cl)c(N)c3c2OCC3)CC1 [PRUCALOPRIDE]
- Population Apoptotic (%) [1]: 84% and 87%
- Population Fragmented Nuclei (%) [1]: 30% and 21%
- Population Healthy Nuclei (%) [1]: 63% and 71%
- Population Hoechst High Intensity Objects (%) [1]: 1% and 0%
- Population Membrane Permeable-Phenotype (%) [1]: 7% and 12%
- Population Mitochondria Different-Phenotype (%) [1]: 3% and 7%
- Population Mitotic Cells (%) [1]: 15% and 12%
- Population Normal (%) [1]: 98% and 99%
- Population Pyknosed Nuclei (%) [1]: 6% and 7%
- Population Tubulin-Different-Phenotype (%) [1]: 4% and 8%
- Total Cell Count [1]: 207 and 110
- Population Apoptotic (%) [2]: 68% and 47%
- Population Fragmented Nuclei (%) [2]: 22% and 13%
- Population Healthy Nuclei (%) [2]: 63% and 73%
- Population Hoechst High Intensity Objects (%) [2]: 3% and 2%
- Population Membrane Permeable-Phenotype (%) [2]: 4% and 1%
- Population Mitochondria Different-Phenotype (%) [2]: 0% and 1%
- Population Mitotic Cells (%) [2]: 31% and 52%
- Population Normal (%) [2]: 96% and 97%
- Population Pyknosed Nuclei (%) [2]: 13% and 12%
- Population Tubulin-Different-Phenotype (%) [2]: 2% and 1%
- Total Cell Count [2]: 238 and 140
- Population Apoptotic (%) [3]: 80%
- Population Fragmented Nuclei (%) [3]: 26% and 23%
- Population Healthy Nuclei (%) [3]: 65% and 69%
- Population Hoechst High Intensity Objects (%) [3]: 2% and 1%
- Population Membrane Permeable-Phenotype (%) [3]: 5% and 8%
- Population Mitochondria Different-Phenotype (%) [3]: 3% and 4%
- Population Mitotic Cells (%) [3]: 20%
- Population Normal (%) [3]: 97% and 98%
- Population Pyknosed Nuclei (%) [3]: 8% and 7%
- Population Tubulin-Different-Phenotype (%) [3]: 5% and 7%
- Total Cell Count [3]: 247 and 132
- Population Apoptotic (%) [4]: 87% and 77%
- Population Fragmented Nuclei (%) [4]: 23% and 12%
- Population Healthy Nuclei (%) [4]: 64% and 76%
- Population Hoechst High Intensity Objects (%) [4]: 4% and 1%
- Population Membrane Permeable-Phenotype (%) [4]: 5% and 3%
- Population Mitochondria Different-Phenotype (%) [4]: 2%
- Population Mitotic Cells (%) [4]: 12% and 22%
- Population Normal (%) [4]: 95% and 98%
- Population Pyknosed Nuclei (%) [4]: 12% and 11%
- Population Tubulin-Different-Phenotype (%) [4]: 4% and 3%
- Total Cell Count [4]: 280 and 161
- Population Apoptotic (%) [5]: 85% and 86%
- Population Fragmented Nuclei (%) [5]: 20%
- Population Healthy Nuclei (%) [5]: 73% and 67%
- Population Hoechst High Intensity Objects (%) [5]: 3% and 2%
- Population Membrane Permeable-Phenotype (%) [5]: 3% and 11%
- Population Mitochondria Different-Phenotype (%) [5]: 1% and 6%
- Population Mitotic Cells (%) [5]: 14% and 13%
- Population Normal (%) [5]: 96% and 97%
- Population Pyknosed Nuclei (%) [5]: 6% and 11%
- Population Tubulin-Different-Phenotype (%) [5]: 3% and 9%
- Total Cell Count [5]: 352 and 199
- Population Apoptotic (%) [6]: 88% and 90%
- Population Fragmented Nuclei (%) [6]: 17% and 11%
- Population Healthy Nuclei (%) [6]: 69% and 79%
- Population Hoechst High Intensity Objects (%) [6]: 1%
- Population Membrane Permeable-Phenotype (%) [6]: 5% and 3%
- Population Mitochondria Different-Phenotype (%) [6]: 2% and 3%
- Population Mitotic Cells (%) [6]: 11% and 9%
- Population Normal (%) [6]: 98%
- Population Pyknosed Nuclei (%) [6]: 12% and 9%
- Population Tubulin-Different-Phenotype (%) [6]: 2% and 1%
- Total Cell Count [6]: 347 and 245

Compound: C[C@@H]1CC(=O)Nc2cccc(-c3ccc4c(c3)c(-c3cnn(C)c3)nn4C)c2N1
- Population Apoptotic (%) [1]: 92% and 88%
- Population Fragmented Nuclei (%) [1]: 20% and 16%
- Population Healthy Nuclei (%) [1]: 73% and 75%
- Population Hoechst High Intensity Objects (%) [1]: 1%
- Population Membrane Permeable-Phenotype (%) [1]: 7% and 5%
- Population Mitochondria Different-Phenotype (%) [1]: 4% and 2%
- Population Mitotic Cells (%) [1]: 7% and 11%
- Population Normal (%) [1]: 98%
- Population Pyknosed Nuclei (%) [1]: 6% and 7%
- Population Tubulin-Different-Phenotype (%) [1]: 6% and 2%
- Total Cell Count [1]: 233 and 116
- Population Apoptotic (%) [2]: 86% and 33%
- Population Fragmented Nuclei (%) [2]: 29% and 21%
- Population Healthy Nuclei (%) [2]: 58% and 74%
- Population Hoechst High Intensity Objects (%) [2]: 2% and 1%
- Population Membrane Permeable-Phenotype (%) [2]: 11% and 7%
- Population Mitochondria Different-Phenotype (%) [2]: 11% and 7%
- Population Normal (%) [2]: 97% and 98%
- Population Pyknosed Nuclei (%) [2]: 12% and 4%
- Population Tubulin-Different-Phenotype (%) [2]: 8%
- Population Apoptotic (%) [3]: 95% and 100%
- Population Fragmented Nuclei (%) [3]: 20% and 22%
- Population Healthy Nuclei (%) [3]: 71% and 74%
- Population Hoechst High Intensity Objects (%) [3]: 2% and 1%
- Population Membrane Permeable-Phenotype (%) [3]: 5% and 1%
- Population Mitochondria Different-Phenotype (%) [3]: 2% and 1%
- Population Mitotic Cells (%) [3]: 4% and 0%
- Population Normal (%) [3]: 97% and 98%
- Population Pyknosed Nuclei (%) [3]: 7% and 4%
- Population Tubulin-Different-Phenotype (%) [3]: 2% and 0%
- Total Cell Count [3]: 294 and 152
- Population Apoptotic (%) [4]: 90% and 83%
- Population Fragmented Nuclei (%) [4]: 24% and 15%
- Population Healthy Nuclei (%) [4]: 63% and 78%
- Population Hoechst High Intensity Objects (%) [4]: 4% and 1%
- Population Membrane Permeable-Phenotype (%) [4]: 7% and 6%
- Population Mitochondria Different-Phenotype (%) [4]: 6% and 1%
- Population Mitotic Cells (%) [4]: 10% and 16%
- Population Normal (%) [4]: 95% and 98%
- Population Pyknosed Nuclei (%) [4]: 11% and 6%
- Population Tubulin-Different-Phenotype (%) [4]: 3% and 4%
- Total Cell Count [4]: 266 and 97
- Population Apoptotic (%) [5]: 100%
- Population Fragmented Nuclei (%) [5]: 19% and 13%
- Population Healthy Nuclei (%) [5]: 73% and 77%
- Population Hoechst High Intensity Objects (%) [5]: 1%
- Population Membrane Permeable-Phenotype (%) [5]: 4% and 2%
- Population Mitochondria Different-Phenotype (%) [5]: 2%
- Population Mitotic Cells (%) [5]: 0%
- Population Normal (%) [5]: 98%
- Population Pyknosed Nuclei (%) [5]: 6% and 8%
- Population Tubulin-Different-Phenotype (%) [5]: 3% and 2%
- Total Cell Count [5]: 437 and 224
- Population Apoptotic (%) [6]: 100%
- Population Fragmented Nuclei (%) [6]: 28% and 23%
- Population Healthy Nuclei (%) [6]: 65% and 71%
- Population Hoechst High Intensity Objects (%) [6]: 3% and 4%
- Population Membrane Permeable-Phenotype (%) [6]: 8% and 3%
- Population Mitochondria Different-Phenotype (%) [6]: 3% and 0%
- Population Mitotic Cells (%) [6]: 0%
- Population Normal (%) [6]: 96% and 95%
- Population Pyknosed Nuclei (%) [6]: 5% and 4%
- Population Tubulin-Different-Phenotype (%) [6]: 5% and 3%
- Total Cell Count [6]: 394 and 149
